Experimental data: ChEMBL document CHEMBL1155638, “Anti-AIDS agents 38. Anti-HIV activity of 3-O-acyl ursolic acid derivatives” (J Nat Prod, 2000); call rule not given here

Columns and labels:
[1] = Therapeutic index, IC50 for human T-lymphoid H9 cells to EC50 for HIV1 3B isolate; format: cell-based; conditions: read-out: Ratio IC50/EC50
Method in brief: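 Ratio of IC50 (Coulter count, mock-infected H9 cells, 4 days) to EC50 (p24 ELISA, HIV-1 IIIB-infected H9 cells, 4 days), both determined in parallel within the same assay.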

[2] = system: Human immunodeficiency virus 1; test: Antiviral activity against HIV1 replication in human H9 cells; conditions: for EC50: Homo sapiens, H9; for Activity: human, h9
H9 (human) = test: Cytotoxicity against human H9 cells assessed as growth inhibition after 4 days

CC1(C)CC[C@]2(C(=O)O)CC[C@]3(C)C(=CC[C@@H]4[C@@]5(C)CC[C@H](OC(=O)CC(C)(C)C(=O)O)C(C)(C)[C@@H]5CC[C@]43C)[C@@H]2C1
selectivity ratio [1]: 22300

C[C@H]1[C@H](C)CC[C@]2(C(=O)O)CC[C@]3(C)C(=CC[C@@H]4[C@@]5(C)CC[C@H](OC(=O)CC(C)(C)C(=O)O)C(C)(C)[C@@H]5CC[C@]43C)[C@H]12
selectivity ratio [1]: 23.6
EC50 [2]: 2.1 µM
IC50 (H9 (human); H9, 96 h): 49.5 µM

C[C@H]1[C@H](C)CC[C@]2(C(=O)O)CC[C@]3(C)C(=CC[C@@H]4[C@@]5(C)CC[C@H](OC(=O)CC(C)(C)CC(=O)O)C(C)(C)[C@@H]5CC[C@]43C)[C@H]12
Activity [2]: Not Active
IC50 (H9 (human); H9, 96 h): 7 µM

C[C@H]1[C@H](C)CC[C@]2(C(=O)O)CC[C@]3(C)C(=CC[C@@H]4[C@@]5(C)CC[C@H](OC(=O)COCC(=O)O)C(C)(C)[C@@H]5CC[C@]43C)[C@H]12
selectivity ratio [1]: 156
EC50 [2]: 0.31 µM
IC50 (H9 (human); H9, 96 h): 48.2 µM

C[C@H]1[C@H](C)CC[C@]2(C(=O)O)CC[C@]3(C)C(=CC[C@@H]4[C@@]5(C)CC[C@H](OC(=O)C(C)(C)CC(=O)O)C(C)(C)[C@@H]5CC[C@]43C)[C@H]12
Activity [2]: Not Active
IC50 (H9 (human); H9, 96 h): 30.7 µM

CC(C)CC(=O)O[C@H]1CC[C@]2(C)[C@H]3CC=C4[C@@H]5[C@@H](C)[C@H](C)CC[C@]5(C(=O)O)CC[C@@]4(C)[C@]3(C)CC[C@H]2C1(C)C
Activity [2]: Not Active
IC50 (H9 (human); H9, 96 h): > 18.5 µM

C[C@H]1[C@H](C)CC[C@]2(C(=O)O)CC[C@]3(C)C(=CC[C@@H]4[C@@]5(C)CC[C@H](OC(=O)CC(C)(C)C)C(C)(C)[C@@H]5CC[C@]43C)[C@H]12
Activity [2]: Not Active
IC50 (H9 (human); H9, 96 h): > 18 µM

C[C@H]1[C@H](C)CC[C@]2(C(=O)O)CC[C@]3(C)C(=CC[C@@H]4[C@@]5(C)CC[C@H](OC(=O)CCC(=O)O)C(C)(C)[C@@H]5CC[C@]43C)[C@H]12
selectivity ratio [1]: 2.9
EC50 [2]: 15.3 µM
IC50 (H9 (human); H9, 96 h): 44.9 µM

C[C@H]1[C@H](C)CC[C@]2(C(=O)O)CC[C@]3(C)C(=CC[C@@H]4[C@@]5(C)CC[C@H](OC(=O)CCCC(=O)O)C(C)(C)[C@@H]5CC[C@]43C)[C@H]12
selectivity ratio [1]: 4.8
EC50 [2]: 6.4 µM
IC50 (H9 (human); H9, 96 h): 30.7 µM

C[C@H]1[C@H](C)CC[C@]2(C(=O)O)CC[C@]3(C)C(=CC[C@@H]4[C@@]5(C)CC[C@H](O)C(C)(C)[C@@H]5CC[C@]43C)[C@H]12
IC50 (H9 (human); h9): 1.8 µM

C=C(C)[C@@H]1CC[C@]2(C(=O)O)CC[C@]3(C)[C@H](CC[C@@H]4[C@@]5(C)CC[C@H](O)C(C)(C)[C@@H]5CC[C@]43C)[C@@H]12 [BETULINIC ACID]
selectivity ratio [1]: 9.2
IC50 (H9 (human); H9, 96 h): 12.9 µM

C=C(C)[C@@H]1CC[C@]2(C(=O)O)CC[C@]3(C)[C@H](CC[C@@H]4[C@@]5(C)CC[C@H](OC(=O)CC(C)(C)C(=O)O)C(C)(C)[C@@H]5CC[C@]43C)[C@@H]12 [BEVIRIMAT]
selectivity ratio [1]: > 20000
EC50 [2]: < 0.00035 µM
IC50 (H9 (human); H9, 96 h): 7 µM

CC1(C)CC[C@]2(C(=O)O)CC[C@]3(C)C(=CC[C@@H]4[C@@]5(C)CC[C@H](O)C(C)(C)[C@@H]5CC[C@]43C)[C@@H]2C1 [OLEANOLIC_ACID]
selectivity ratio [1]: 12.9

C[C@@H]1CC[C@]2(C(=O)O)CC[C@]3(C)C(=CC[C@@H]4[C@@]5(C)CC[C@H](O)C(C)(C)[C@@H]5CC[C@]43C)[C@@H]2[C@]1(C)O [POMOLIC ACID]
selectivity ratio [1]: 16.3
EC50 [2]: 3 µM
